The test system of assay [1] is Staphylococcus aureus. The assay is described as follows: Antibacterial activity against Staphylococcus aureus ATCC 6538p after 24 hrs. It counts as functional.
Assay [2] relates to Bacillus subtilis. Put plainly: Antibacterial activity against Bacillus subtilis ATCC 6633 after 24 hrs. It counts as functional. The note with it: ATCC 6633, 24 h.
Assay [3] has as its system Micrococcus luteus. The assay is described as follows: Antibacterial activity against Micrococcus luteus IFC 12708 after 24 hrs. It counts as functional. The note with it: IFC 12708, 24 h.
Assay [4] relates to Salmonella typhimurium. The assay is described as follows: Antibacterial activity against Salmonella typhimurium ATCC 14028 after 24 hrs. It counts as functional, Salmonella enterica subsp. enterica serovar Typhimurium. The note with it: Salmonella enterica, ATCC 14028, 24 h.
Assay [5] deals with Proteus vulgaris. The assay is described as follows: Antibacterial activity against Proteus vulgaris ATCC 3851 after 24 hrs. It counts as functional. To be noted: ATCC 3851, 24 h.
Assay [6] deals with Escherichia coli. Put plainly: Antibacterial activity against Escherichia coli ATCC 35270 after 24 hrs. It counts as functional. The note with it: ATCC 35270, 24 h.
The subject of assay [7] is Aspergillus fumigatus. The assay is described as follows: Antifungal activity against Aspergillus fumigatus HIC 6094 after 48 to 72 hrs. It counts as functional.
Assay [8] has as its system Trichophyton rubrum. The assay is described as follows: Antifungal activity against Trichophyton rubrum IFO 9185 after 48 to 72 hrs. It counts as functional.
For assay [9], the system named is Trichophyton mentagrophytes. Put plainly: Antifungal activity against Trichophyton mentagrophytes IFO 40996 after 48 to 72 hrs. It counts as functional.
In assay [10] the test system is Candida albicans. The assay is described as follows: Antifungal activity against Candida albicans ATCC 10231 after 48 to 72 hrs. It counts as functional.
In assay [11] the test system is A549. Put plainly: Cytotoxicity against human A549 cells by MTT assay. The note with it: read-out: LC50 (the source's name). It counts as functional. Background: Tetrazolium assays rely on reduction of a dye to a coloured formazan, in cell work by metabolically active cells.
Assay [12] has as its target T1, Sortase A (Staphylococcus aureus, UniProt Q9S446).
T1 sequence (Q9S446 whole entry): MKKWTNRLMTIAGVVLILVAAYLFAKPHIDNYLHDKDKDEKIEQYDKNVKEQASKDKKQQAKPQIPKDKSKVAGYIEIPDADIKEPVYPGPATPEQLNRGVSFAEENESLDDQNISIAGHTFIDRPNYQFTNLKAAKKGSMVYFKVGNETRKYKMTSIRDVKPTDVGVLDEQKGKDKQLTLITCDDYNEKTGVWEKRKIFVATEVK
The assay is described as follows: Inhibition of Staphylococcus aureus ATCC 6538p recombinant SrtA. Also on record: species or system ATCC 6538p r.

The target in assay [13] is Isocitrate lyase (Candida albicans, UniProt Q9P8Q7). The assay is described as follows: Inhibition of Candida albicans recombinant ICL assessed as formation of glyoxylate phenylhydrazone by spectrophotometry. The gist of the method:
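Recombinant enzyme assayed spectrophotometrically with isocitrate and phenylhydrazine present. Absorbance at 324 nm was monitored for glyoxylate phenylhydrazone formation, and IC50 was determined.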

The nature of assay [14]: Inhibition of porcine cerebral cortex Na+/K+ ATPase assessed as formation of fluorescent 3-O-methylfluorescein from 3-O-methylfluorescein phosphate by fluorometry. It counts as tissue-based, Sus scrofa.

From ChEMBL document CHEMBL2046370, “Beta-carboline alkaloids derived from the ascidian Synoicum sp” (Bioorg Med Chem, 2012) come the findings set out here.

The structures appear in SMILES notation. pIC50: −log10 of the molar value. In brackets after ≈: the same amount, converted by molar mass. Some results are limits rather than exact numbers.

Isocitrate lyase, sequence (Q9P8Q7 whole entry): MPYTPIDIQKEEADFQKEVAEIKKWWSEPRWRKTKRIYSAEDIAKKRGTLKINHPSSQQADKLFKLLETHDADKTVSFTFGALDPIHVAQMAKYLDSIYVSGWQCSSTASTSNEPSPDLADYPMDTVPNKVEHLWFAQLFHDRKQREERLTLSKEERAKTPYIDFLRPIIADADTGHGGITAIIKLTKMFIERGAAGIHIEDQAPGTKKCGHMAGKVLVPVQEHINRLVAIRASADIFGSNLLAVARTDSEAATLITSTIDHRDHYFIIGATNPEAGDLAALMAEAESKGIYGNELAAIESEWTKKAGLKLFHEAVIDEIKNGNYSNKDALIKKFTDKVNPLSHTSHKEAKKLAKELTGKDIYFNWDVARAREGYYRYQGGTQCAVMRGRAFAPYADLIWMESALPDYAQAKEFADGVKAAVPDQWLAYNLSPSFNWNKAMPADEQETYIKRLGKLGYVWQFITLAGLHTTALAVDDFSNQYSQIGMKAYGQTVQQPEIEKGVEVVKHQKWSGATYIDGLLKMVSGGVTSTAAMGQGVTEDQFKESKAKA

As a reminder, the MIC is the least concentration at which growth counts as inhibited. As a reminder, the pIC50 is the negative decadic logarithm of the IC50, by convention in mol/L. Regarding `O=C(c1ccc(O)c(Br)c1)c1nccc2c1[nH]c1ccccc12` [EUDISTOMIN Y3], the minimum inhibitory concentration (MIC) in assay [1] came out at 12.5 µg/mL (≈ 34 µM); in assay [2] it was 12.5 µg/mL (≈ 34 µM); in assay [3] it was 12.5 µg/mL (≈ 34 µM); in [4], 6.25 µg/mL (≈ 17 µM); in assay [5], 6.25 µg/mL (≈ 17 µM); in assay [6], 100 µg/mL (≈ 272 µM). Also, the minimal inhibitory concentration (MIC) in assay [7], in [8], in [9] and in assay [10] was more than 100 µg/mL in each case. The CC50 in assay [11] came to 253 µM. For the same compound, the pIC50 in assay [12] was less than 3.56; in assay [13], less than 3.56; in assay [14] it was 4.65.
